Experimental data from ChEMBL document CHEMBL2390834, “Structure-activity relationships for ferriprotoporphyrin IX association and β-hematin inhibition by 4-aminoquinolines using experimental and ab initio methods” (Bioorg Med Chem, 2013).

How the values were obtained:
[1] = test system: Ferriprotoporphyrin IX; test: Binding affinity to ferriprotoporphyrin 9 at pH 7.5 by UV-vis spectrophotometric analysis in presence of 40% DMSO
Procedure, shortened: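 Association constant (log K) with Fe(III)PPIX measured by spectrophotometric titration in 40% aqueous (v/v) DMSO, pH 7.5, using a previously described method without modification.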

[2] = Inhibition of beta-hematin formation after 60 mins by colorimetric assay relative to Fe(3)PP9; assay type: functional
Procedure, shortened: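 4.5 M acetate drives β-hematin formation. Leftover Fe(III)PPIX is then reacted with 5% aqueous pyridine to give a low-spin bis-pyridyl complex, read colorimetrically. Prior method used unmodified; result reported as BHIA₅₀ (50% inhibitory activity).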

[3] = test system: Plasmodium falciparum; test: Antimalarial activity against chloroquine-sensitive Plasmodium falciparum NF54 by [3H]hypoxanthine incorporation assay; assay type: functional, organism-based
Procedure, shortened: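 Chloroquine-sensitive NF54 P. falciparum parasites grown in vitro; growth measured by [³H]-hypoxanthine incorporation, essentially as in earlier work; IC50 in nM.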

SMILES | log K [1] | IA50 [2] [equiv] | IC50 [3] [nM]
CNc1ccnc2cc(C#N)ccc12 | 4.42 | 4.5 | 
NCCNc1ccnc2cc([N+](=O)[O-])ccc12 | 4.48 | 5.3 | 747
COc1ccc2c(N)ccnc2c1 | 4.24 | 15.6 | 
Nc1ccnc2cc(C(F)(F)F)ccc12 | 4.41 | 5.6 | 
Nc1ccnc2cc([N+](=O)[O-])ccc12 | 4.57 | 5.7 | 
CCN(CC)CCNc1ccnc2cc(I)ccc12 | 5.02 | 2.8 | 
Nc1ccc2c(N)ccnc2c1 | 3.44 | > 20 | 
CCN(CC)CCNc1ccnc2cc(C(F)(F)F)ccc12 | 4.67 | 8 | 
CCN(CC)CCNc1ccnc2cc(Cl)ccc12 | 5.81 | 2.2 | 
CCN(CC)CCNc1ccnc2cc(C)ccc12 | 4.86 | 17 | 
CNc1ccnc2cc(OC)ccc12 | 3.71 | 10.4 | 
Nc1ccnc2ccccc12 | 3.83 | 10 | 
CCN(CC)CCNc1ccnc2ccccc12 | 4.75 | > 20 | 
COc1ccc2c(NCCN)ccnc2c1 | 4.47 | 10.6 | 
CCN(CC)CCNc1ccnc2cc([N+](=O)[O-])ccc12 | 4.65 | 3.1 | 
CNc1ccnc2cc([N+](=O)[O-])ccc12 | 4.32 | 5.5 | 
NCCNc1ccnc2cc(Cl)ccc12 | 5.1 | 5.4 | 4.6
CNc1ccnc2cc(C)ccc12 | 4.01 | 11.1 | 

SMILES | log K [1] | IA50 [2] [equiv] | IC50 [3] [nM]
CCN(CC)CCNc1ccnc2cc(F)ccc12 | 4.6 | 9.7 | 
Nc1ccnc2cc(Cl)ccc12 | 5.01 | 5.8 | 
CCN(CC)CCNc1ccnc2cc(OC)ccc12 | 4.83 | > 20 | 
CNc1ccnc2ccccc12 | 3.92 | 14.9 | 
CCN(CC)CCNc1ccnc2cc(N)ccc12 | 4.35 | > 20 | 
Cc1ccc2c(NCCN)ccnc2c1 | 4.35 | 10.3 | 37
N#Cc1ccc2c(NCCN)ccnc2c1 | 4.47 | 6.3 | 20
CNc1ccnc2cc(N)ccc12 | 4.04 | > 20 | 
CNc1ccnc2cc(C(F)(F)F)ccc12 | 4.18 | 5 | 
CCN(CC)CCNc1ccnc2cc(Br)ccc12 | 4.99 | 4.4 | 
NCCNc1ccnc2cc(C(F)(F)F)ccc12 | 4.7 | 5.4 | 8.6
NCCNc1ccnc2ccccc12 | 4.38 | 10.6 | 66
NC(=O)c1ccc2c(N)ccnc2c1 | 3.76 | 10.3 | 
CNc1ccnc2cc(Cl)ccc12 | 4.62 | 5.7 | 
CNc1ccnc2cc(C(N)=O)ccc12 | 3.43 | 10.1 | 
N#Cc1ccc2c(N)ccnc2c1 | 4.32 | 6.1 | 
Cc1ccc2c(N)ccnc2c1 | 4.17 | 10.8 | 
